Hits are enriched below; roughly 5.7% of the tested compounds scored in any of these assays.
CSC inhib: blocks cancer stem cells; cancer stem cell-like cells viability, luminescence; 1.1% of 300,000 active; inhibition, % at 7.5 µM; AID 2717; in the data active means inhibition above about 75%; inconclusive means no clear call, values can overlap the other calls; tested in HMLE shEcad cells
Mdm2 MdmX PPI: inhibitors of human Mdm2/MdmX interaction. SaOS-2 split-luciferase Mdm2/MdmX complementation, luminescence. inhibition, % at 8 µM. 3% of 330,000 active;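 active means inhibition of at least 50% at 8 µM in the primary screen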
Target sequence (O15151 whole entry, looked up): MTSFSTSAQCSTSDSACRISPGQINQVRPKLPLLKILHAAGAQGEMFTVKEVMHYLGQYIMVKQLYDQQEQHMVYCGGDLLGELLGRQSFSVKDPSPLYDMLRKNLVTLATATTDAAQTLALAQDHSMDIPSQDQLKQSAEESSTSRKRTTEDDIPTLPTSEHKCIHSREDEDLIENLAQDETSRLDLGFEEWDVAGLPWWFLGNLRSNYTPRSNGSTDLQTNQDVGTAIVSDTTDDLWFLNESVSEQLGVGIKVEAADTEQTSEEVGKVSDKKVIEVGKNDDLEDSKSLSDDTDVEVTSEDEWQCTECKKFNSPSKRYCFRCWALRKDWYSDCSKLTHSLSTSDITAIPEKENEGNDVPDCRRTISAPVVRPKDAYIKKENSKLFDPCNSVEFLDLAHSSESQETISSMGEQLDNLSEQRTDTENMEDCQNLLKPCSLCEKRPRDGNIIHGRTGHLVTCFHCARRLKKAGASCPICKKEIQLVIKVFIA
Target sequence (Q00987 whole entry, looked up): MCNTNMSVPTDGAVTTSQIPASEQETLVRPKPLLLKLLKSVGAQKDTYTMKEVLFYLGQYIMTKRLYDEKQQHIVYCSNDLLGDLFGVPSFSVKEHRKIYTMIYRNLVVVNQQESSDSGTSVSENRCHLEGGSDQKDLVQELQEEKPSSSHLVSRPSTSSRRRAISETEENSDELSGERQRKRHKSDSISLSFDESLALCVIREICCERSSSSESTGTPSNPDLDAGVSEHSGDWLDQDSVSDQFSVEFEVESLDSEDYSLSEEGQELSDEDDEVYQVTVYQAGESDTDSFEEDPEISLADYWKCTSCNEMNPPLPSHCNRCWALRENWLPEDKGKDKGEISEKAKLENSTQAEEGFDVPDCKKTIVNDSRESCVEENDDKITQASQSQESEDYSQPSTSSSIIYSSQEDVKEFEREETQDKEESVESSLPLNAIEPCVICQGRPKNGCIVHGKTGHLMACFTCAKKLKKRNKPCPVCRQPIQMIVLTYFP
T cruzi repl: blocks replication of Trypanosoma cruzi | T. cruzi beta-gal in NIH3T3, luminescence, 90 h | inhibition, % (concentration not given with the values) | 1.4% of 300,000 active | AID 1885;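 active means mean inhibition across valid replicates above about 55%, limit read from the data; inconclusive means mean below that limit but half or more replicates reach it; inactive means mean below it, under half of replicates reach it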;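 further: signal also drops with host cell toxicity which is not excluded here; higher percent means less beta-gal luminescence so fewer parasites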
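Incubation – ≥90 h infection period, 3 h prior cell attachment · System – NIH/3T3 fibroblasts plus reporter T. cruzi · Doses – compound pinned at 50 nL/well, DMSO · Read-out basis – percent inhibition of parasite-derived β-gal signal · Signal – luminescent β-galactosidase signal after 60 min lysis · Also added – 5000 T. cruzi trypomastigotes/well · Medium – Low-serum DMEM with 2% FBS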
Calb FLC: affects C. albicans growth with fluconazole; C. albicans CaCi-2 (fluconazole-resistant clinical isolate) + fluconazole, Alamar Blue growth, 48 h; growth inhibition, % (concentration not given with the values); 0.57% of 300,000 active; AID 1979;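 active means growth inhibition above about 58% in most replicates, limit read from the data, passing the limit was not always enough; inconclusive means exactly half the replicates above a set limit; inactive means most replicates below a set limit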;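 further: all wells also contain fluconazole at 8 µg/ml as a sub-toxic cotreatment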
Beta cell apopt: blocks beta cell apoptosis. INS-1E cytokine-induced death, ATP luminescence, 48 h; percent of positive-control rescue, neutral wells zero. protection from apoptosis, % (no concentration beside the values). 0.8% of 300,000 active;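 active means Every replicate reaches about 75%, or at least half do and their mean reaches it too, limit read from the data; inconclusive means At least half of replicates reach the limit but their mean does not; inactive means Under half of replicates reach the limit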;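 further: higher means more ATP so stronger rescue from cytokine killing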
SKKanGAS inh: blocks kanamycin growth of S. pyogenes SKKanGAS strain; BacTiter-Glo, 6 h; inhibition, % at 7.5 µM; 1.3% of 300,000 active; AID 1662;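 active means mean replicate score, as percent of positive control median, at least 50; inconclusive means mean below 50 but one replicate at or above 50; inactive means mean and every replicate below 50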;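 further: strain carries kanamycin resistance gene driven by streptokinase promoter and grows in 40 µg/ml kanamycin; loss of luminescence reflects streptokinase promoter inhibition or plain growth inhibition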
Mdm2 MdmX conf: human Mdm2/MdmX binding inhibition, confirmed | shares compounds with Mdm2 MdmX PPI | luminescent assay | inhibition, % at 8 µM | 55% of 10,000 active | AID 489028; in the data active means inhibition above about 40%
FLuc counter: inhibits full-length luciferase, flagging false Mdm2/MdmX hits; shares compounds with Mdm2 MdmX PPI; SaOS-2 full-length luciferase counterscreen, luminescence; inhibition, % at 8 µM; 77% of 6,200 active;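 active means mean inhibition at 8 µM reaching about 37%, which flags the compound as non-specific, limit read from the data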;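 further: p53-null SaOS-2 cells with luciferase driven by a doxycycline-inducible promoter; compound on cells about two nights before reading with doxycycline added after day one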
Large screens that a line does not name were inactive (follow-up assays come after a bar, where shown).

COc1ccc(NC(=O)/C(Cl)=C(/Cl)S(=O)Cc2ccccc2)cn1 (configuration not stated)	Mdm2 MdmX PPI 98, Beta cell apopt 104 (no result: CSC inhib) | Mdm2 MdmX conf 99 | FLuc counter inactive
Cc1ccc(N2CN=c3s/c(=C\c4cccnc4)c(=O)n3C2)cc1	Mdm2 MdmX PPI 66 | Mdm2 MdmX conf inactive
COc1ccc(Cn2c(=S)[nH]c3cc(C(=O)N4CCN(c5ccccc5)CC4)ccc3c2=O)cc1	none
N#Cc1ccsc1NC(=O)c1ccc(Cl)c([N+](=O)[O-])c1	Mdm2 MdmX PPI 61.0 | Mdm2 MdmX conf 55.8 | FLuc counter 112.3
CC1Cc2ccccc2N1C(=O)CNCCCN(C)C (configuration not stated)	none
O=C(Nc1nnc(-c2ccc3c(c2)CCCC3)o1)c1ccc(Cl)cc1Cl	Mdm2 MdmX PPI 50.6, Calb FLC 84.5, SKKanGAS inh 96.0 | Mdm2 MdmX conf inactive
CC(=O)N(\C=C/C=C/C=C1\Sc2ccccc2C1=O)c1ccccc1	Mdm2 MdmX PPI 80.6 | Mdm2 MdmX conf inactive
Cc1c(C)c2cccnc2c2ncccc12	Mdm2 MdmX PPI 85, Beta cell apopt 100 (no result: CSC inhib, T cruzi repl, Calb FLC, SKKanGAS inh) | Mdm2 MdmX conf 87 | FLuc counter inactive
COc1ccc(-c2cc3c(=O)n(CC(=O)NCc4ccc(F)cc4)ncn3n2)cc1	Mdm2 MdmX PPI 86 | Mdm2 MdmX conf inactive
O=S(=O)(c1ccc2ccccc2c1)N1CCN(c2ccc(O)cc2)CC1	CSC inhib inconclusive (no result: T cruzi repl, Calb FLC, SKKanGAS inh)
O=C(NCc1ccccc1)C1=C[C@H](C2CCCCC2)C[C@H](OCc2ccc(CO)cc2)O1	Mdm2 MdmX PPI 51 | Mdm2 MdmX conf 63 | FLuc counter 60
Cc1ccc(NS(=O)(=O)c2cc(-c3n[nH]c(=O)c4ccccc34)ccc2C)cc1	Mdm2 MdmX PPI 64.0 | Mdm2 MdmX conf 65.7 | FLuc counter 50.2
COc1ccccc1CN(Cc1nc2ccccc2c(=O)[nH]1)S(=O)(=O)c1ccc2ccccc2c1	Mdm2 MdmX PPI 71.7 | Mdm2 MdmX conf inactive
O=C(CCl)N1c2ccccc2CCc2ccccc21	Mdm2 MdmX PPI 100, T cruzi repl 71, Calb FLC 84 | Mdm2 MdmX conf 50 | FLuc counter inactive
COc1ccc2nc(SCC(=O)NC3(C#N)CCCCC3)[nH]c2c1	none
O=c1c2ccccc2oc2ccc(C#CC3(O)CCCCC3)cc12	CSC inhib 93, Mdm2 MdmX PPI 59 | Mdm2 MdmX conf 51 | FLuc counter 173
O=C(Nc1ccc(C(O)(C(F)(F)F)C(F)(F)F)cc1)c1ccc(Cl)c([N+](=O)[O-])c1	CSC inhib 87.2, Mdm2 MdmX PPI 54.9 | Mdm2 MdmX conf inactive
Cc1ccccc1OCCc1c(C)[nH]c(=S)[nH]c1=O	Mdm2 MdmX PPI 55 | Mdm2 MdmX conf 62 | FLuc counter 56
COc1ccc(CNC(=O)COC(=O)c2ccc(S(=O)(=O)N3CCOCC3)cc2)cc1	none (no result: T cruzi repl, Calb FLC, SKKanGAS inh)
O=C(COC(=O)c1ccccc1Cl)NC1CCCCCC1	none (no result: T cruzi repl, Calb FLC, SKKanGAS inh)
Cc1ccc(C(=O)Nc2nc(-c3ccccn3)cs2)o1	Mdm2 MdmX PPI 73.7, SKKanGAS inh 76.6 | Mdm2 MdmX conf 56.4 | FLuc counter 40.0
O=C(Nc1ccc2oc(-c3ccc4ccccc4c3)nc2c1)c1ccc2c(c1)OCCO2	Mdm2 MdmX PPI 80 | Mdm2 MdmX conf inactive
Cc1ccc(CNc2ccc(CNc3ncn[nH]3)cc2)cc1	none
CN1CCN(C2=Cc3cc(Cl)ccc3Sc3cc(F)ccc32)CC1	CSC inhib 113, Mdm2 MdmX PPI 51, SKKanGAS inh 90 (no result: Beta cell apopt) | Mdm2 MdmX conf inactive
COc1cc(NC(=O)c2cccs2)ccc1NC(=O)c1cc2ccccc2o1	Mdm2 MdmX PPI 89 | Mdm2 MdmX conf 52 | FLuc counter 117
Oc1c(N=NC(=S)Nc2ccccc2F)c2ccccc2n1Cc1ccccc1	SKKanGAS inh inconclusive (no result: CSC inhib)
Nc1ncnc2c1ncn2[C@@H]1O[C@H](CNC(=O)[C@@H]2CCN2)[C@@H](O)[C@H]1O	none (no result: CSC inhib, T cruzi repl, Calb FLC, Beta cell apopt, SKKanGAS inh)
CCCCCCSc1cccc(-c2nc3cc(C)ccn3c2NCc2ccccc2)c1	none
CCN(CC)C(=O)[C@H]1CC(CC(=O)NCCC2=CCCCC2)C(=O)N2CCc3c([nH]c4ccccc34)[C@]12C (some centres not stated)	none (no result: T cruzi repl, Calb FLC, SKKanGAS inh)
COc1cccc(CNc2ncnc3ccc(-c4c(C)noc4C)cc23)c1	Mdm2 MdmX PPI 85.1 (no result: T cruzi repl, Calb FLC, SKKanGAS inh) | Mdm2 MdmX conf 72.8 | FLuc counter inactive
Cc1cc(C(=O)N2CCN(c3ccc([N+](=O)[O-])cc3)CC2)n[nH]1	none
CCOC(=O)c1c(C)oc2c1C(=O)c1ccccc1C2=O	CSC inhib 85, Mdm2 MdmX PPI 54, Beta cell apopt 84 (no result: Calb FLC, SKKanGAS inh) | Mdm2 MdmX conf inactive
Cc1ccc(NC(=O)C2(S(=O)(=O)c3ccc(Cl)cc3)CC2)c(Br)c1	none (no result: CSC inhib)
CCN(CC)S(=O)(=O)c1cccc(NC(=O)CC2CCCC2)c1	none
CC(C)(C)OC(=O)NCCCCCNC(=O)c1nc[nH]c1C(=O)NCc1ccc(CNC(=O)OC(C)(C)C)cc1	Mdm2 MdmX PPI 54 (no result: T cruzi repl, Calb FLC, SKKanGAS inh) | Mdm2 MdmX conf inactive
Cc1ccc(NC(=O)c2sc3ncn(CC(=O)N4CCOCC4)c(=O)c3c2C)c(Br)c1	none
COc1ccc(/C(C)=N/OC/C(O)=C(\C#N)c2nc3ccccc3[nH]2)cc1	none
Cc1coc(NC(=O)CSc2nc(-c3ccncc3)cc(C(F)(F)F)c2C#N)n1	Mdm2 MdmX PPI 52 | Mdm2 MdmX conf inactive
COc1cccc(/C=N/NC(=O)c2[nH]c(C)c(C(=O)N/N=C/c3cccc(OC)c3O)c2C)c1O	CSC inhib 93, Mdm2 MdmX PPI 62 | Mdm2 MdmX conf 43 | FLuc counter 70
CN(C(=O)c1ccc2c(c1)OCO2)C1CCS(=O)(=O)C1 (configuration not stated)	none
O=C(CSc1nnc(CNC(=O)c2c(F)cccc2F)o1)NCCc1ccccc1	SKKanGAS inh inconclusive
C[C@H](CO)N1C[C@H](C)[C@@H](CN(C)C(=O)NC2CCCCC2)Oc2c(NS(=O)(=O)c3ccc(F)cc3)cccc2C1=O	none (no result: T cruzi repl, Calb FLC, SKKanGAS inh)
OCCNc1nc(Nc2ccc(Br)cc2)nc2ccccc12	Mdm2 MdmX PPI 70, T cruzi repl 62 | Mdm2 MdmX conf 55 | FLuc counter 67
COc1cccc(O)c1CN1CCC(Oc2ccc(C(=O)NCc3ccccn3)cc2)CC1	none
COC(=O)c1cc(=O)c2c([N+](=O)[O-])ccc(OC)c2o1	none
O=C(/C=C/c1cccc(Cl)c1)c1ccc([N+](=O)[O-])o1	CSC inhib inconclusive, Mdm2 MdmX PPI 100, Calb FLC 88, Beta cell apopt 135, SKKanGAS inh 63 | Mdm2 MdmX conf 100 | FLuc counter 51

High-throughput results from PubChem BioAssay.
